Screening data deposited in PubChem by Broad Institute.
Most compounds without a hit are left out; they make up all but 2.1% or so of the library.
Cneo AK release = Cryptococcus neoformans lysis via adenylate kinase release. C. neoformans lysis, adenylate kinase release luminescence, 4 h; normalised: neutral wells 0, clomiphene wells 100. lysis activity, % at 15 µM. 0.2% of 360,000 active. AID 651654;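 active means mean lysis activity across replicates of at least 80%, whatever share of replicates individually reach that level; inactive means mean lysis activity below 80%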
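Material: C. neoformans cells | Amount: Yeast cell density of 5 × 10^6 cells/mL | Medium: Fresh YPD growth medium | Dosing: Single dose | Times: Static 4 h at 37 °C with compound, 1 h detection | Detection: AK luminescence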
C2C12 statin = protects C2C12 myotubes from simvastatin toxicity. ATP luminescence, 48 h; scaled: DMSO 0, geranylgeraniol control 100. rescue of ATP level, % at 7.49 µM. 0.78% of 330,000 active;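 active means mean ATP rescue above about 67%, or every replicate alone reaching that limit, limit read from the data, passing the limit was not always enough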;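 further: myotubes were challenged with 10 µM simvastatin during compound exposure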
XiGFP reactiv = activators of X-chromosome reactivation in mouse fibroblasts | XiGFP mouse fibroblasts, % GFP-positive cells imaging, 3 d; cells co-treated with 5-aza-dC sensitizer; scaled so ellipticine positive control = 100% | activation, % at 7.58 µM | 0.055% of 360,000 active;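 active means mean normalized replicate activation at least 10% and every replicate at or above 10%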;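 further: 0% = median of on-plate neutral control wells and 100% = ellipticine 6 µM median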
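Schedule: 3 d treatment, 15 min room-temperature fixation; system: 68-5-11 XiGFP fibroblast line; buffer or medium: DMEM plus 5-aza-dC sensitizer; control set: ellipticine 6 µM positive control; compound: one concentration, pinned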
DENV2 CPE rescue = DENV2-induced cell death inhibition; CPE inhibition, % at 9.99 µM; AID 651640; 1.7% of 350,000 active; DENV2-infected cells, cytopathic effect rescue, plate reader; in the data active means CPE inhibition above about 20%, passing the limit was not always enough; tested in BHK-21 cells;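 further: 0% = median of neutral control wells and 100% = median of positive control wells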
The depositor's hits bear a star; / = no result given; ! = not confirmed by another sample.

SMILES	Cneo AK release	C2C12 statin	XiGFP reactiv	DENV2 CPE rescue
CSc1ccc(S(=O)(=O)NC2CC3CCC2C3)cc1 (stereo not given)	0	16	0	37*
C[C@@H]1CCCCO[C@@H](CN(C)C(=O)Nc2ccc(C(F)(F)F)cc2)[C@H](C)CN([C@H](C)CO)C(=O)c2cc(NS(=O)(=O)c3ccccc3)ccc2O1	-1	/	0	38*
CC(=O)c1cc(F)c(N2CCCC2)cc1C	1	101*	/	/
Cc1ccc(S(=O)(=O)Nc2ccc3c(c2)CC(=O)N([C@@H](C)CO)C[C@@H](C)[C@H](CN(C)S(=O)(=O)c2ccc(Cl)cc2)O3)cc1	-4	58	-1	49*
O=S(=O)(N[C@H]1CC[C@@H](CCn2cc(-c3ccccc3F)nn2)O[C@@H]1CO)c1ccc(Cl)cc1	-2	7	0	-10
CC(C)C1Cc2ccccc2-c2[nH]c(=S)[nH]c(=O)c21 (stereo not given)	-1	/	0	72*
COc1ccccc1CNC(=O)C[C@H]1CC[C@H](NC(=O)CC2CC2)[C@H](CO)O1	-2	-2	-1	6
COc1ccc(S(=O)(=O)N(C)C[C@@H]2Oc3ccc(NC(=O)CCC(F)(F)F)cc3C(=O)N([C@H](C)CO)C[C@@H]2C)cc1	-1	-5	0	6
O=C(COC(=O)c1ccc(Br)o1)Nc1ccc2c(c1)OCCO2	-3	7	0	9
CCc1cc(Cn2nc(-c3ccccc3)cc2C(=O)O)on1	4	0	0	-3
COc1ccc(C)cc1S(=O)(=O)N(C)CC(=O)N1CCN(C)CC1	-1	-3	/	/
COCC#Cc1ccc2c(c1)O[C@H](CN(C)S(=O)(=O)c1ccc(OC)cc1)[C@H](C)CN([C@H](C)CO)S2(=O)=O	87*	-18	0	1
O=C(O)C(Cc1ccccc1)NS(=O)(=O)c1ccc(Cl)cc1 (stereo not given)	2	3	0	-3
COc1ccc(S(=O)(=O)Nc2ccc3c(c2)C(=O)N([C@H](C)CO)C[C@@H](C)[C@@H](CN(C)S(C)(=O)=O)OCCCC[C@@H](C)O3)cc1	-2	/	0	49*
C[C@@H]1CN([C@H](C)CO)C(=O)c2cc(NC(=O)C3CCCCC3)ccc2O[C@@H](C)CCCCO[C@@H]1CN(C)C(=O)c1ccccc1	-1	-21	0	20
COCC(=O)N1CC2(C1)CN(C(=O)Cc1ccccc1)[C@H](CO)c1c2c2ccc(OC)cc2n1C	/	/	0	-11
COc1ccc(CCCc2nc3ccccc3[nH]2)cc1	/	33	30*	2
COCC(=O)Nc1ccc2c(c1)C(=O)N(C)C[C@@H](OC)[C@@H](C)CN(C(=O)c1ccccn1)[C@H](C)CO2	0	6	0	23*
COC(=O)c1ccc(C)c(NS(=O)(=O)c2ccc3c(c2)OCCO3)c1	1	92*	/	/
CCNC(=O)C[C@H]1CC[C@@H]2[C@H](COc3ccc(NS(=O)(=O)c4ccccc4C)cc3C(=O)N2C)O1	-2	8	0	-11
C[C@@H]1CN([C@@H](C)CO)C(=O)c2cc(-c3ccccc3)cnc2O[C@H]1CN(C)C(=O)C1CCCCC1	2	-10	-1	51*
COc1ccc(S(=O)(=O)N(C)C[C@H]2Oc3ccc(NC(=O)Nc4c(C)noc4C)cc3CC(=O)N([C@H](C)CO)C[C@H]2C)cc1	-3	14	-1	-2
Cc1ccccc1-c1ccc(C2[C@@H]3CN(C(=O)C4CCC4)C[C@H]2N3)cc1 (stereo not given in full)	/	/	0	/
O=C(C1CC1)N1CC2(C1)[C@H](c1ccccc1)[C@H](CO)N2Cc1nccs1	/	/	0	-4
CCCC#Cc1ccc2c(c1)O[C@@H](CN(C)C(=O)c1ccccc1)[C@@H](C)CN([C@H](C)CO)S2(=O)=O	53	-10	-1	-4
SMILES	Cneo AK release	C2C12 statin	XiGFP reactiv	DENV2 CPE rescue
CCCNC(=O)[C@@H]1[C@@H](CO)[C@@H]2Cn3c(ccc(-c4cncnc4)c3=O)[C@H]1N2C(=O)Nc1ccccc1	0	-17	0	-1
CN1C(=O)c2cc(NC(=O)Nc3ccc(F)cc3)ccc2OC[C@@H]2O[C@H](CC(=O)NC3CCC3)CC[C@@H]21	-7	-19	0	-8
O=C(Nc1ccc(Cl)c(Cl)c1)N[C@@H]1CC[C@H](CCn2cc(C3CCCC3)nn2)O[C@@H]1CO	/	/	0	28*
CCCNC(=O)C[C@@H]1CC[C@H]2[C@H](COc3ccc(NC(=O)c4cccc(F)c4)cc3C(=O)N2C)O1	-2	4	0	-4
O=C(c1ccccc1)N1CC[C@@H]2[C@H](CO)Nc3ccc(-c4ccc(F)cc4)cc3[C@@H]21	57	-12	0	32*
CNC[C@H]1Oc2c(NS(=O)(=O)c3ccc(F)cc3)cccc2C(=O)N([C@H](C)CO)C[C@@H]1C	1	-23	-1	-2
O=C(NCc1ccccc1)[C@@H]1[C@@H](CO)[C@@H]2Cn3c(cccc3=O)[C@@H]2N1Cc1ccccc1F	-4	10	0	23*
Cc1noc(C)c1NC(=O)Nc1cccc2c1O[C@@H](CN(C)Cc1ccc(C(F)(F)F)cc1)[C@H](C)CN([C@@H](C)CO)C2=O	-14	-8	0	23*
FC(F)(F)c1ccccc1CN1CCCc2nc(-c3ccc(Br)cc3)ccc21	/	/	0	42*
COC(=O)[C@]1(CO)N=C(c2ccc(OCCCO)cc2)O[C@@H]1c1ccccc1CN=[N+]=[N-]	-1	/	/	51*
Cc1ccccc1-c1cnc2c(c1)C(=O)N([C@H](C)CO)C[C@H](C)[C@H](CN(C)C(=O)c1cccnc1)O2	48	1	0	-3
COC(=O)C1(C(=O)OC)NOC2C(=O)N(N(C)c3ncc(C(F)(F)F)cc3Cl)C(=O)C21 (stereo not given)	/	0	0	-1
C[C@H]1O[C@@H](n2cc(F)c(=O)[nH]c2=O)[C@H](O)[C@@H]1O	0	5	0	7
COc1ccc(CN(C)C[C@@H]2Oc3ccc(NS(C)(=O)=O)cc3CC(=O)N([C@@H](C)CO)C[C@H]2C)cc1	2	-6	-1	18
C[C@@H]1CN([C@@H](C)CO)S(=O)(=O)c2ccc(C#CC3CC3)cc2O[C@H]1CN(C)C(=O)CC1CC1	44	8	1	8
CO[C@H]1CN(C)C(=O)c2ccc(NS(C)(=O)=O)cc2OC[C@H](C)N(C(=O)c2ccc3c(c2)OCO3)C[C@@H]1C	-1	-1	0	/
CCN(CC(=O)Nc1c(F)cccc1F)C(=O)c1ccc(C(=O)c2ccccc2)cc1	/	/	-1	11
CCCCCC1CC(CC(=O)O)C(=O)O1 (stereo not given)	3	119*	/	/
CC(=O)c1ccc(NC(=O)CSc2nnc(C3CC3)n2C)cc1	2	6	0	-5
C[C@H](CO)N1C[C@H](C)[C@H](CN(C)C(=O)Nc2cccc3ccccc23)Oc2ccc(NS(=O)(=O)c3cn(C)cn3)cc2CC1=O	-4	5	0	2
Cc1noc(C)c1NC(=O)N(C)C[C@@H]1Oc2ccc(NC(=O)NC(C)C)cc2CC(=O)N([C@@H](C)CO)C[C@@H]1C	106*	-12	/	-4
O=C(C[C@@H]1CC[C@@H](NC(=O)c2cccnc2)[C@@H](CO)O1)NCCN1CCCCC1	93*	6	0	5
CN(C)CCCNc1cc(O)c2ncccc2c1	6	1	0	57*
CCOc1ccc(NC(=O)C2CC(=O)N(CCc3ccccc3)C2)cc1OC (stereo not given)	-1	5	0	89*
COCC(=O)NC[C@H]1N[C@H](CO)[C@H]1c1ccc(C2=CCCC2)cc1	97*	13	0	1
COc1ccccc1NC(=O)N[C@H]1CC[C@H](CCNS(=O)(=O)c2ccccc2)O[C@@H]1CO	-12	-9	-1	2
O=C(NCC[C@@H]1CC[C@@H](NC(=O)C2CCOCC2)[C@@H](CO)O1)Nc1ccc(Cl)cc1	-7	-16	0	38*
COc1ccc(C#Cc2ccc([C@H]3[C@@H](CO)N4CCCCN(Cc5ccccc5F)C[C@H]34)cc2)cc1	15	1	0	-34
C[C@@H]1CN([C@H](C)CO)C(=O)Cc2cc(NC(=O)CCCN(C)C)ccc2O[C@@H]1CN(C)CC1CCCCC1	-2	-10	0	-6
O=C(N[C@H]1CC[C@H](CCNS(=O)(=O)c2ccc(Cl)cc2)O[C@H]1CO)c1ccccn1	30	-11	0	60*
